Experimental data of several laboratories.
Effect on: cell growth or viability

| SMILES | cell line | assay | conditions | IC50 |
| --- | --- | --- | --- | --- |
| CCc1c2c(nc3ccc(O)cc13)-c1cc3c(c(=O)n1C2)COC(=O)[C@]3(O)CC | COS-7 | ATP luminescence |  | 131000 nM |
| O=c1[nH]cc(F)c(=O)[nH]1 | MGC-803 | MTT | 48 h | 39000 nM |
| CC[C@@H](C)[C@H](N)C(=O)N1Cc2ccccc2C1 | Kasumi 1 | ATP luminescence | 48 h | > 60000 nM |
| C#C[C@@]1(O)[C@@H](COP(=O)(O)OC[C@H]2O[C@@H](n3cc(F)c(=O)[nH]c3=O)C[C@@H]2O)O[C@@H](n2ccc(N)nc2=O)[C@@H]1O | FM3A/0 | MTT | 72 h | 2.2 nM |
| CC[C@H](C)C(=O)O[C@H]1C[C@H](O)C=C2C=C[C@H](C)[C@H](CC[C@@H](O)C[C@@H](O)CC(=O)O)[C@H]21 | SW480 | SRB | 72 h | > 200 µg/mL |
| CC1(C)[C@@H](O)CC[C@]2(C)[C@H]3C(=O)C=C4[C@@H]5C[C@@](C)(C(=O)O)CC[C@]5(C)CC[C@@]4(C)[C@]3(C)CC[C@@H]12 | ECa-109 | MTT | 48 h | 19000 nM |
| C[C@@H]1CCO[C@H]2Cn3cc(C(=O)NCc4ccc(F)cc4F)c(=O)c(O)c3C(=O)N12 | COS-7 | ATP luminescence |  | 360000 nM |
| CC1=C(O)C(=O)C=C2C1=CC=C1[C@@]2(C)CC[C@@]2(C)[C@@H]3C[C@](C)(C(=O)OCCCCCCCCO)CC[C@]3(C)CC[C@]12C | MGC-803 | MTT | 48 h | 380 nM |
| CC(C)C[C@H](NC(=O)[C@H](Cc1ccccc1)NC(=O)c1cnccn1)B(O)O | NCI-N87 | ATP luminescence |  | 9.1 nM |
| CC1=C(O)C(=O)C=C2C1=CC=C1[C@@]2(C)CC[C@@]2(C)[C@@H]3C[C@](C)(C(=O)OCCCN4C(=O)C5C=CC=CC5C4=O)CC[C@]3(C)CC[C@]12C (stereo partly drawn) | MGC-803 | MTT | 48 h | 390 nM |
| Cc1cccc(-n2ncc(Br)c(Br)c2=O)c1 | NCI-H2030 | resazurin | 96 h | 370 nM |
| C#C[C@@]1(O)[C@@H](CO)O[C@@H](n2ccc(N)nc2=O)[C@@H]1O | FM3A/0 | MTT | 72 h | 1.6 nM |
| Cc1cnc(-c2ccc(-c3ccc(NC(=O)Nc4c(F)cc(F)cc4F)cc3F)c3c2C(=O)NC3)[nH]1 | Kasumi 1 |  |  | 22 nM |
| CC1=C(O)C(=O)C=C2C1=CC=C1[C@@]2(C)CC[C@@]2(C)[C@@H]3C[C@](C)(C(=O)OCCCCCO)CC[C@]3(C)CC[C@]12C | MGC-803 | MTT | 48 h | 320 nM |
| Cc1ccc(C(=O)N(CCCN)[C@@H](c2nc3cc(Cl)ccc3c(=O)n2Cc2ccccc2)C(C)C)cc1 | MM1.S | ATP luminescence | 72 h | 12.6 nM |
| CC1=C(O)C(=O)C=C2C1=CC=C1[C@@]2(C)CC[C@@]2(C)[C@@H]3C[C@](C)(C(=O)OCCCCO)CC[C@]3(C)CC[C@]12C | MGC-803 | MTT | 48 h | 270 nM |
| Cc1ccc(-c2ccc(O)cc2)c(C(=C2C=CC(=O)C=C2)c2ccc(O)cc2)c1C#Cc1ccc(O)cc1 | MGC-803 | MTT | 48 h | 15000 nM |
| CC1=C(O)C(=O)C=C2C1=CC=C1[C@@]2(C)CC[C@@]2(C)[C@@H]3C[C@](C)(C(=O)OCCCOc4ccccc4)CC[C@]3(C)CC[C@]12C | MGC-803 | MTT | 48 h | 460 nM |
| Nc1ccn([C@@H]2O[C@H](CO)[C@@H](O)C2(F)F)c(=O)n1 | 143B | resazurin | 72 h | 8.9 nM |
| CC1=C(O)C(=O)C=C2C1=CC=C1[C@@]2(C)CC[C@@]2(C)[C@@H]3C[C@](C)(C(=O)OCCCO)CC[C@]3(C)CC[C@]12C | MGC-803 | MTT | 48 h | 290 nM |
| COc1cccc2c1C(=O)c1c(O)c3c(c(O)c1C2=O)C[C@@](O)(C(=O)CO)C[C@@H]3O[C@H]1C[C@H](N)[C@H](O)[C@H](C)O1 | ECa-109 | MTT | 48 h | 170 nM |
